Measured values: ChEMBL document CHEMBL4152356, “Amphipathic sulfonamidobenzamides mimicking small antimicrobial marine natural products; investigation of antibacterial and anti-biofilm activity against antibiotic resistant clinical isolates” (Bioorg Med Chem, 2018)
Activity calls are given as the source filed them.

How the values were obtained:
Staphylococcus aureus [1] = test: Antibacterial activity against Staphylococcus aureus ATCC 9144 after 48 hrs by microdilution method; format: functional; conditions: ATCC 9144, 48 h
Outline: (§1)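 Broth microdilution (CLSI M07-A9, modified) in Mueller-Hinton broth; inoculum about 2.5-3 × 10^4 cells/ml mixed 1:1 with serial compound dilutions. Stock solutions in up to 100% DMSO, final DMSO ≤1%. Incubated 35 °C for 48 h.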

Pseudomonas aeruginosa [2] = test: Antibacterial activity against Pseudomonas aeruginosa PAO1 DSM 19880 ATCC 15692 after 48 hrs by microdilution method; format: functional; conditions: PAO1 DSM 19880 ATCC 15692, 48 h; outline: as §1
Erythrocyte = test: Hemolytic activity against human RBC measured after 1 hr; format: cell-based
Outline: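 Washed human RBCs from a healthy donor (heparinized) at 10% in PBS pH 7.4, mixed 9:1 with serial compound dilutions, 37 °C for 1 h. Baseline set by 0.5% DMSO in 50% PBS, 100% lysis by 0.05% Triton X-100. EC50 is the concentration giving 50% lysis.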

MRC5 = test: Cytotoxicity against human MRC5 cells after 72 hrs by MTS assay; format: cell-based; conditions: MRC5, 72 h
Outline: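 MRC-5 lung fibroblasts in DMEM with 10% FBS, 37 °C, 5% CO2; seeded at 4000 cells/well, adhered 24 h, medium replaced. Two-fold dilutions up to 100 µg/ml for 72 h, then MTS for 1 h and absorbance at 485 nm. Controls were 1% DMSO (negative) and 0.5% Triton X-100 (positive). EC50 is the concentration giving 50% inhibition of survival.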

Escherichia coli [3] = test: Antibacterial activity against Escherichia coli clinical isolates after 24 hrs by microdilution method; format: functional
Outline: (§2)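 Clinical isolate screen by broth microdilution with about 1-1.2 × 10^6 cells/ml and 24 h incubation. MIC is the lowest concentration with no growth. For isolate collections, MIC90 is the MIC inhibiting ≥90% of isolates. Multidrug resistance was defined as resistance to at least […] antimicrobial class.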

Klebsiella pneumoniae [4] = test: Antibacterial activity against Klebsiella pneumoniae clinical isolates after 24 hrs by microdilution method; format: functional; outline: as §2
Staphylococcus aureus [5] = test: Antibacterial activity against methicillin resistant Staphylococcus aureus WIS clinical isolate after 24 hrs by microdilution method; format: functional
Outline: (§3)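 Broth microdilution in Mueller-Hinton broth (modified CLSI M07-A9), clinical isolates at about 1-1.2 × 10^6 cells/ml. Inoculum mixed 1:1 with serial compound dilutions; stocks made in up to 100% DMSO, final DMSO ≤1%. Incubated 24 h.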

Staphylococcus aureus [6] = test: Antibacterial activity against methicillin resistant Staphylococcus aureus IHT 99040 clinical isolate after 24 hrs by microdilution method; format: functional; conditions: IHT 99040, 24 h; outline: as §3
Enterococcus faecium [7] = test: Antibacterial activity against vancomycin resistant Enterococcus faecium 50,673,722 clinical isolate after 24 hrs by microdilution method; format: functional; conditions: Enterococcus faecium, 50,673,722, 24 h; outline: as §3
Enterococcus faecium [8] = test: Antibacterial activity against vancomycin resistant Enterococcus faecium TUH50-22 clinical isolate after 24 hrs by microdilution method; format: functional; conditions: TUH50-22, 24 h; outline: as §3
Escherichia coli [9] = test: Antibacterial activity against Verona integron-encoded metallo-beta-lactamase 29-producing Escherichia coli 50,639,799 clinical isolate after 24 hrs by microdilution method; format: functional; conditions: Escherichia coli, 50,639,799, 24 h; outline: as §2
Pseudomonas aeruginosa [10] = test: Antibacterial activity against Verona integron-encoded metallo-beta-lactamase 2-producing Pseudomonas aeruginosa K347 clinical isolate after 24 hrs by microdilution method; format: functional; conditions: K347, 24 h; outline: as §2
Pseudomonas aeruginosa [11] = test: Antibacterial activity against Verona integron-encoded metallo-beta-lactamase-producing Pseudomonas aeruginosa 50,692,520 clinical isolate after 24 hrs by microdilution method; format: functional; conditions: Pseudomonas aeruginosa, 50,692,520, 24 h; outline: as §2
Klebsiella pneumoniae [12] = test: Antibacterial activity against KPC2-producing Klebsiella pneumoniae K4725 clinical isolate after 24 hrs by microdilution method; format: functional; conditions: K4725, 24 h; outline: as §2
Klebsiella pneumoniae [13] = test: Antibacterial activity against Verona integron-encoded metallo-beta-lactamase 1-producing Klebsiella pneumoniae 50,667,959 clinical isolate after 24 hrs by microdilution method; format: functional; conditions: Klebsiella pneumoniae, 50,667,959, 24 h; outline: as §2
Acinetobacter baumannii = test: Antibacterial activity against oxacillinase 23-producing Acinetobacter baumannii K44-35 clinical isolate after 24 hrs by microdilution method; format: functional; conditions: K44-35, 24 h; outline: as §3
Bacillus subtilis = test: Induction of membrane disruption in Bacillus subtilis 168 expressing luciferase at 4 ug/ml […] by luminescence assay; format: functional, organism-based; conditions: subsp. subtilis str. 168

Work on `CC(C)(C)c1cc(C(C)(C)C)cc(S(=O)(=O)Nc2cc3ccccc3cc2C(=O)NCCNC(=N)N)c1.Cl` yielded an MIC (Staphylococcus aureus [1]) of 4 µg/mL, an MIC (Pseudomonas aeruginosa [2]) of 32 µg/mL and an EC50 (Erythrocyte) of 25 µg/mL. It also gave an EC50 (MRC5) of 55 µg/mL, an MIC (Escherichia coli [3]) of 8 µg/mL and an MIC (Klebsiella pneumoniae [4]) of 16 to 32 µg/mL. For the same compound, the MIC (Staphylococcus aureus [5]) was 8 µg/mL, the MIC (Staphylococcus aureus [6]) was 8 µg/mL and the MIC (Enterococcus faecium [7]) was 8 µg/mL. For the same compound, the MIC (Enterococcus faecium [8]) was 4 µg/mL, the MIC (Escherichia coli [9]) was at least 32 µg/mL and the MIC (Pseudomonas aeruginosa [10]) was over 64 µg/mL. It also gave an MIC (Pseudomonas aeruginosa [11]) of at least 64 µg/mL, an MIC (Klebsiella pneumoniae [12]) of over 32 µg/mL and an MIC (Klebsiella pneumoniae [13]) of at least 32 µg/mL. For the same compound, the MIC (Acinetobacter baumannii) was 32 µg/mL.

For `CN(c1ccc(C(=O)NCCCNC(=N)N)cc1)S(=O)(=O)c1cc(C(C)(C)C)cc(C(C)(C)C)c1.Cl`, the Activity (Bacillus subtilis) was “Active”, the MIC (Staphylococcus aureus [1]) was 4 µg/mL and the MIC (Pseudomonas aeruginosa [2]) was 16 µg/mL. For the same compound, the EC50 (Erythrocyte) was 55 µg/mL, the EC50 (MRC5) was 36 µg/mL and the MIC (Escherichia coli [3]) was 16 µg/mL. For the same compound, the MIC (Klebsiella pneumoniae [4]) was 32 µg/mL, the MIC (Staphylococcus aureus [5]) was 8 µg/mL and the MIC (Staphylococcus aureus [6]) was 8 µg/mL. For the same compound, the MIC (Enterococcus faecium [7]) was 16 µg/mL, the MIC (Enterococcus faecium [8]) was 16 µg/mL and the MIC (Escherichia coli [9]) was 32 µg/mL. It also gave an MIC (Pseudomonas aeruginosa [10]) of over 32 µg/mL, an MIC (Pseudomonas aeruginosa [11]) of 32 µg/mL and an MIC (Klebsiella pneumoniae [12]) of at least 32 µg/mL. For the same compound, the MIC (Klebsiella pneumoniae [13]) was at least 32 µg/mL and the MIC (Acinetobacter baumannii) was at least 32 µg/mL.
